Measurements published in article PMC3724457 (Cellular and molecular life sciences : CMLS, 2009).
Read-outs that look alike come from different tables or passages of the source. Each block holds one molecule with its values, some of them ahead of it. *1 amine or outer side, *2 acyl side, *3 side chain or, on linkers, in order; H or OH if unused. Where a SMILES comes first, the peptide text is derived from it. Bridges are numbered along the chain shown (N, C = ends). Roman numbers before positions name the chains, in order. [ ]: non-standard residue; d: D form. Actinocin(9to1) = Cc1c2oc3c(C)ccc(C(=O)[*:1])c3nc-2c(C(=O)[*:2])c(N)c1=O; NMeV = CN[C@H](C(=O)O)C(C)C; Sar = CNCC(=O)O

B1: GST-ZO1-PDZ2 WT (domain or fragment, human)
chain: KVTLVKSRKNEEYGLRLASHIFVKEISQDSLAARDGNIQEGDVVLKINGTVTENMSLTDAKTLIERSKGKLKMVVQRDE

What was measured:
ZO-1 PDZ2 R193A [1] = biological target: ZO-1 PDZ2 R193A (Homo sapiens, UniProt Q07157, R193A); assay: ITC peptide binding
In short: (§1)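 Each PDZ2 domain, wild type or point mutant, was held at 20 μM in 20 mM HEPES, 150 mM NaCl, pH 7.5, degassed. It was titrated with 20 × 15 μl injections of 200 μM Cx43 C-terminal 20-mer peptide, stirred at 250 rpm, with 5 min between injections. Peptide-into-buffer dilution heat was subtracted, and integrated data were fitted to a binding model. Representative of duplicate runs.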

ZO-1 PDZ2 K246A = ZO-1 PDZ2 K246A (Homo sapiens, UniProt Q07157, K246A); assay: ITC peptide binding
In short: as §1

ZO-1 PDZ2 K194A [2] = biological target: ZO-1 PDZ2 K194A (Homo sapiens, UniProt Q07157, K194A); assay: ITC peptide binding
In short: as §1

ZO-1 PDZ2 R201A = ZO-1 PDZ2 R201A (Homo sapiens, UniProt Q07157, R201A); assay: ITC peptide binding
In short: as §1

ZO-1 PDZ2 R219A [3] = biological target: ZO-1 PDZ2 R219A (Homo sapiens, UniProt Q07157, R219A); assay: ITC peptide binding
In short: as §1

GST-ZO1-PDZ2 [4] = assay: Kinetic SPR measurements; type: binding, human; settings: 1 µM protein, POPC/POPE/POPS/PtdInsP (37:40:20:3) vesicles, 20 mM HEPES pH 7.4, 0.16 M KCl
In short: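 GST-fused PDZ2 was expressed in E. coli BL21(DE3) with IPTG induction at 37°C for 4 h, then purified on glutathione-Sepharose. Active sensor surface carried PtdInsP-containing vesicles and the control surface carried POPC/POPE (60:40) vesicles, both from 0.4 mg/ml lipid solution and loaded to equal RU. Seven PtdInsP species were compared. Kinetic data gave relative membrane affinity only; no Kd was derived.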

GST-ZO2-PDZ2 = assay: ELISA PtdInsP binding assay; set-up: species or system mouse; settings: ELISA on PIP plates, absorbance 450 nm, n=3, protein 10 nM, 1 h room temperature
In short: (§2)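 GST-fusion PDZ2 domains (ZO-1 human, ZO-2 mouse) or GST-PH domain of PLC-δ1 (positive control) at 10 nM, with GST as negative control, were incubated 1 h at room temperature on preblocked PtdInsP-coated plates. Wells were washed three times with PBS/0.1% Tween-20, then probed 1 h at room temperature with HRP-anti-GST. Detection used TMB substrate with absorbance at 450 nm; mean ± SD, n = 3.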

[5] = system: GST-ZO2-PDZ2 WT binding to Cx43 peptide; assay: Pull-down competition by phospholipids; set-up: species or system mouse; settings: 3 µg GST-ZO2-PDZ2 WT preincubated with phospholipid liposomes
In short: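 3 μg GST-ZO-2 PDZ2 WT was preincubated with phospholipid liposomes at increasing concentrations. It was then pulled down with Cx43 C-terminal 20-mer peptide coupled to CNBr-activated Sepharose 4B at 5–7 mg/ml.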

GST-ZO1-PDZ2 [6] = assay: ELISA PtdInsP binding assay; set-up: species or system human; settings: ELISA on PIP plates, absorbance 450 nm, n=3, protein 10 nM, 1 h room temperature
In short: as §2

[7] = biological target: Connexin43 (Homo sapiens) (UniProt P17302); settings: cited from earlier work
GST-ZO2-PDZ2 WT (mouse) = assay: SEC
[8] = biological target: Connexin 43 (Cx43) C-terminal peptide; assay: ITC
GST-ZO1-PDZ1–3 = assay: Lipid-overlay assay; type: binding, human; settings: PIP strips, not quantitative, no membrane environment
In short: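 A GST-fused human ZO-1 PDZ1–3 construct was overlaid on nitrocellulose membranes carrying immobilised phospholipids, following the manufacturer's protocol. GST served as negative control and the GST-PH domain of LL5α as positive control. Lipids were not in a membrane environment, and the readout is qualitative.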

nuclear speckles = settings: transcriptional inhibition; ref [39]; cited from earlier work
[9] = biological target: Connexin43 (Homo sapiens) (UniProt P17302); settings: cited from earlier work; remark: listed apart in the source
SEC = biological target: the molecule itself; assay: SEC
ZO-1 PDZ2 R251AK253A = biological target: T1, ZO-1 PDZ2 R251AK253A (human, UniProt Q07157 186-264, R251A | K253A); assay: ITC
T1 sequence: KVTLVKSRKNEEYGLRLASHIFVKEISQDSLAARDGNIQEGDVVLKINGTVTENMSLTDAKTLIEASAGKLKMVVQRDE

ZO-1 PDZ2 R251A = biological target: T2, ZO-1 PDZ2 R251A (human, UniProt Q07157 186-264, R251A); assay: ITC
T2 sequence: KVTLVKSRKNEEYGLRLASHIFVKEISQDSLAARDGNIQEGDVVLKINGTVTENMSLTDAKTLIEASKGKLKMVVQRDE

ZO-1 PDZ2 R219A [10] = biological target: T3, ZO-1 PDZ2 R219A (human, UniProt Q07157 186-264, R219A); assay: ITC
T3 sequence: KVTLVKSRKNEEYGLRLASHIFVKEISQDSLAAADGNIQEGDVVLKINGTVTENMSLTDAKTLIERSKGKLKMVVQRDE

ZO-1 PDZ2 K194A [11] = biological target: T4, ZO-1 PDZ2 K194A (human, UniProt Q07157 186-264, K194A); assay: ITC
T4 sequence: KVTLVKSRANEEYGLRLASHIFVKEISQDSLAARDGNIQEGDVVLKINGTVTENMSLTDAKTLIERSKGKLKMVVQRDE

GST-ZO1-PDZ2 WT = biological target: B1; assay: ITC
ZO-1 PDZ2 K253A = biological target: T5, ZO-1 PDZ2 K253A (human, UniProt Q07157 186-264, K253A); assay: ITC
T5 sequence: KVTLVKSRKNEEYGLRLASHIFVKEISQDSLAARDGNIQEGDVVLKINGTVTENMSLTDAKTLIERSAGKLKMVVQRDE

ZO-1 PDZ2 R193A [12] = biological target: T6, ZO-1 PDZ2 R193A (human, UniProt Q07157 186-264, R193A); assay: ITC
T6 sequence: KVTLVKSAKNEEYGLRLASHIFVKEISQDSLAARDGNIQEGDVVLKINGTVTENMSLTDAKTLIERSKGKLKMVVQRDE

ZO-1 PDZ2 K246A, sequence (Q07157 186-264 K246A limits assumed): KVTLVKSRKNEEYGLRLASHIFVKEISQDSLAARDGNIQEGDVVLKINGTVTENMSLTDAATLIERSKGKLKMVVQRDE
ZO-1 PDZ2 R201A, sequence (Q07157 186-264 R201A limits assumed): as the sequence (Q07157 186-264 K246A limits assumed) above, with R16A, A61K counted along it

Molecule: Phosphatidylinositol 4,5-bisphosphate [PtdIns(4,5)P2]
PtdInsP selectivity (relative binding) (GST-ZO1-PDZ2 [4]): followed by PtdIns(3,4,5)P3, PtdIns(4,5)P2 and PtdIns(3,5)P2

Molecule: ZO-2 PDZ2 (from UniProt Q9UDY2)
Kd [7]: 391 µM

Molecule: GST-ZO2-PDZ2 WT (domain or fragment)
stoichiometry N (GST-ZO2-PDZ2 WT (mouse)): 2 | Kd [8]: 9.9 µM

Molecule: PtdIns(3,5)P2
PtdInsP selectivity (relative binding) (GST-ZO1-PDZ2 [4]): followed by PtdIns(3,4,5)P3, PtdIns(4,5)P2 and PtdIns(3,5)P2

Molecule: Cc1c2oc3c(C)ccc(C(=O)N[C@@H]4C(=O)N[C@H](C(C)C)C(=O)N5CCC[C@H]5C(=O)N(C)CC(=O)N(C)[C@@H](C(C)C)C(=O)O[C@@H]4C)c3nc-2c(C(=O)N[C@@H]2C(=O)N[C@H](C(C)C)C(=O)N3CCC[C@H]3C(=O)N(C)CC(=O)N(C)[C@@H](C(C)C)C(=O)O[C@@H]2C)c(N)c1=O [actinomycin D] (I: T[dV]P[Sar][NMeV] / II: T[dV]P[Sar][NMeV]; ester I:1-I:C, II:1-II:C; linker I:N-II:N via Actinocin(9to1))
speckle protein distribution (nuclear speckles): fewer and/or abnormally large clusters

Molecule: ZO-1 PDZ2 (from UniProt Q07157)
Kd [9]: 15.5 µM

Molecule: B1
stoichiometry N (SEC): 2

Molecule: PSSRASSRASSRPRPDDLEI [Connexin 43 (Cx43) C-terminal peptide]
Kd (ZO-1 PDZ2 R251AK253A): 21 ± 3.2 µM | Kd (ZO-1 PDZ2 R251A): 19 ± 3.4 µM | Kd (ZO-1 PDZ2 R219A [10]): 11 ± 1.6 µM | Kd (ZO-1 PDZ2 K194A [11]): 12 ± 1.6 µM | Kd (GST-ZO1-PDZ2 WT): 9.9 ± 1.3 µM | Kd (ZO-1 PDZ2 K253A): 22 ± 3.6 µM | Kd (ZO-1 PDZ2 R193A [12]): 11 ± 2.1 µM

More lines, main results first:

effect of mutation on peptide affinity (ZO-1 PDZ2 R193A [1]): little effect | binding to the Cx43 peptide (ZO-1 PDZ2 K246A): no significant binding | effect of mutation on peptide affinity (ZO-1 PDZ2 K194A [2]): little effect | binding to the Cx43 peptide (ZO-1 PDZ2 R201A): no significant binding | effect of mutation on peptide binding (ZO-1 PDZ2 R219A [3]): no effect
Molecule: NH2.PSSRASSRASSRPRPDDLEI.OH [Connexin43 peptide]

PtdInsP binding as compared to PtdIns(4,5)P2 or PtdIns(3,5)P2 (GST-ZO2-PDZ2): slightly stronger | inhibition of association of GST-ZO2-PDZ2 with the Cx43 peptide [5]: inhibited association | PtdInsP binding as compared to PtdIns(4,5)P2 or PtdIns(3,5)P2 (GST-ZO1-PDZ2 [6]): slightly stronger
Molecule: PtdIns(3,4,5)P3
PtdInsP selectivity (relative binding) (GST-ZO1-PDZ2 [4]): followed by PtdIns(3,4,5)P3, PtdIns(4,5)P2 and PtdIns(3,5)P2

inhibition of association of GST-ZO2-PDZ2 with the Cx43 peptide [5]: no effect | lipid binding (GST-ZO1-PDZ1–3): bound non-selectively
Molecule: phosphatidylserine [PS]

lipid binding (GST-ZO1-PDZ1–3): bound non-selectively
Molecule: phosphatidic acid [PA]

PtdInsP selectivity (relative binding) (GST-ZO1-PDZ2 [4]): slight preference | PtdInsP binding as compared to PtdIns(4,5)P2 or PtdIns(3,5)P2 (GST-ZO2-PDZ2): slightly stronger | inhibition of association of GST-ZO2-PDZ2 with the Cx43 peptide [5]: inhibited association | PtdInsP binding as compared to PtdIns(4,5)P2 or PtdIns(3,5)P2 (GST-ZO1-PDZ2 [6]): slightly stronger
Molecule: PtdIns(3,4)P2

lipid binding (GST-ZO1-PDZ1–3): bound non-selectively
Molecule: phosphatidylinositol [PtdIns]
